# Test results reported in PubChem BioAssay AID704 (The Scripps Research Institute Molecular Screening Center, 2007).
# Screen size: about 97,000 compounds; about 770 (0.79%) were called active. Only a selection was taken, and actives are over-represented in it overall. A number with no mark means an inactive call.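 The calls were made as follows: active = inhibition above the screen-wide mean plus 3 SD (cut at about 35% in these data); inactive = the rest.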
# Molecular target: Protein Rev (Human immunodeficiency virus type 1 group M subtype B (isolate WMJ22)) (UniProt P05866)
# Sequence (P05866 whole entry, looked up): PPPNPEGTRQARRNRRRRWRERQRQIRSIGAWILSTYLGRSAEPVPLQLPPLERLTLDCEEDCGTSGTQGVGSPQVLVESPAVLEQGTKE
# Assay: disruptors of Rev peptide-RRE RNA complex – biochemical, FRET, protein-RNA interaction, primary screen (AID 704);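 also: 0% = median DMSO wells and 100% = median Neomycin B control wells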
# Settings: Rev peptide-RRE RNA binding, at 8 µM, active compounds read high
# In short: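 Material: labelled RRE RNA duplex and labelled Rev peptide / Buffer or medium: HEPES pH 7.5 salt buffer with EDTA / Compound dosing: single point, 8 µM final nominal compound concentration / Benchmarks: DMSO low control, neomycin B high control / Timing: 5 min preincubation and 15 min binding, 25 °C / Technique: FRET fluorescence readout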
row,Compound,inhibition
1,N#CCSc1nc2c(c(=O)n1Cc1ccccc1)C1(CCCC1)Cc1ccccc1-2,23.3%
2,CCOc1cccc(-n2nnnc2-c2ccc(OC)cc2)c1,1.17%
3,CCOC(=O)C1=C(C)Nc2sc(C(=O)c3ccc(Br)cc3)c(N)c2C1c1ccc(C(=O)OC)cc1 (stereo unspecified),7.08%
4,Cc1nnc(NC(=O)Cn2c(=O)sc3ccccc32)s1,2.18%
5,CCOC(=O)N1CC=C2C(C#N)=C(N)C(C#N)(C#N)[C@H](c3cccs3)[C@H]2C1,29.8%
6,Cc1cc(C)n(C(=O)CCNC(=O)c2ccccc2Cl)n1,4.01%
7,O=C1CSC(c2ccccc2)N1c1nc(-c2ccc(Cl)cc2Cl)cs1 (stereo unspecified),11.2%
8,CC/S(CC1CC1(Cl)Cl)=N\S(=O)(=O)c1ccc(C)cc1 (stereo unspecified),-0.12%
9,COc1ccc(-n2nc(C(=O)NCC(=O)Nc3cccc(C)n3)c3ccccc3c2=O)cc1,6.83%
10,C=CCNc1cnn(-c2ccc(C)cc2)c(=O)c1Cl,-1.57%
11,CCS(=O)(=O)Nc1ccc(C2=NN(S(=O)(=O)c3ccc(F)cc3)C(c3ccco3)C2)cc1 (stereo unspecified),3.07%
12,Cc1cc(N2CCN(S(=O)(=O)c3ccc(C)c(C)c3)CC2)c2ccccc2n1,16.5%
13,Cn1nc(C(F)(F)F)c(C(=O)Nc2cccc(C(F)(F)F)c2)c1SCc1ccc(Cl)cc1,9.7%
14,COc1cc(N2CCCC2)c(OC)cc1/C=C(/C#N)c1cccc(Br)c1,115% [fluorescence artefact?] (active)
15,CCOC(=O)CSc1nc2c(sc(=S)n2CCc2ccccc2)c(=O)n1Cc1ccco1,7.11%
16,CSc1nc(N(C)NC(=O)c2cccc(C)c2)c2ccccc2n1,3.84%
17,CCOC(=O)CSc1ncc(-c2cccc(Cl)c2)cn1,8.5%
18,O=C(O)C1CCN(C(=O)OCc2ccccc2)CC1,2.49%
19,CCN(CC)c1ccc2oc(=O)c(C)nc2c1,121% [fluorescence artefact?] (active)
20,COC(=O)C1=C(C)N=C2SC(C)C(=O)N2C1/C=C/c1ccccc1 (stereo unspecified),4.63%
21,CCN(CC)c1ccc(NC(=O)c2ccc(Cl)nc2)cc1,-7.72%
22,Cc1c(C(=O)OC(C)C)sc(NC(=O)c2cccnc2)c1C#N,27.8%
23,CCc1nnc(NC(=O)c2cccs2)s1,7.76%

row,Compound,inhibition
1,N#C/C(=C(/O)Cc1cccc2ccccc12)c1nc2ccccc2s1,3.55%
2,COc1ccccc1NC(=O)C1=C(C)NC2=C(C(=O)CCC2)C1c1ccc(C)o1 (stereo unspecified),-3.73%
3,CCCCCCc1cc2cc(-c3nnc(-c4cccc(OC)c4)o3)c(=O)oc2cc1O,126% [fluorescence artefact?] (active)
4,O=c1cc(C(F)(F)F)[nH]c(=O)n1C1CCCCC1,8.66%
5,CCCCCCCCOC1OC(CO)C(O)C(O)C1NC(C)=O (stereo unspecified),-1.01%
6,CC(=O)Nc1ccc(OCC(O)CN2CCN(c3ccccc3Cl)CC2)cc1 (stereo unspecified),-0.14%
7,CCOC(=O)N1CCN(c2c(NCCCN3CCCC(C)C3)c(=O)c2=O)CC1 (stereo unspecified),1.25%
8,CCOCN(C(=O)Cn1c(C(C)O)nc2ccccc21)c1c(C)cccc1CC (stereo unspecified),2.37%
9,CC(=O)c1ccc(S(=O)(=O)N2CCN(c3nc4c(C)c(C)ccc4cc3C#N)CC2)cc1,9.9%
10,CCOc1ccc(C(CCc2ccccc2)NC(=O)c2ccc(OC)c(OC)c2)cc1OCC (stereo unspecified),-1.68%
11,CC(CO)N1CCS(=O)(=O)CC1 (stereo unspecified),4.13%
12,CCOC(=O)c1cc(C#N)c(N2CCCCC2)nc1-c1ccccc1,14.6%
13,Cc1ccc(Sc2cc(N3CCOCC3)nc(-c3ccccc3)n2)cc1,12.8%
14,CCc1ccc2nc3sc(C(=O)Nc4nnc(CC)s4)c(N)c3cc2c1,89.2% [fluorescence artefact?] (active)
15,C=CCc1ccc(OCCOc2cccc(/C=N/n3cnnc3)c2)c(OC)c1,-0.22%
16,Cc1ccc(-c2nnc(C)c(N3CC(C)OC(C)C3)n2)cc1 (stereo unspecified),5.11%
17,CC(C)c1cc(C(N)=O)c(NC(=O)c2cccc(COc3ccc(Br)cc3)c2)s1,15.9%
18,O=C(C1=C(O)C(=O)N(Cc2ccccc2)C1c1cccnc1)c1ccco1 (stereo unspecified),7.49%
19,CCOC(=O)c1ccccc1NS(=O)(=O)c1ccc(OC)cc1,17.8%
20,Oc1ccc(-c2onc3ccc(Cl)cc23)cc1,47.9% (active)
21,O=C(/C=C/c1cc2c(cc1Br)OCO2)NCc1ccc(Cl)cc1,7.84%
22,CCOC(=O)c1c(NC(=S)NC(=O)c2ccco2)sc2c1CCCC2,0.19%
23,Cc1c(C#N)c(NC(=O)c2ccccc2)n(Cc2ccccc2)c1C,2.3%
